Assay results collected from several papers.
Target: STE20-like serine/threonine-protein kinase (SLK, Homo sapiens, UniProt Q9H2G2)

`O=C(Nc1c[nH]nc1C(=O)NC1CCNCC1)c1cc(F)cc(F)c1` has a remaining binding of 100% (binding; competition with immobilised ligand; 1 µM).
For `O=C(c1ccc(Nc2ncc(Cl)c(-c3cc4ccccc4s3)n2)cc1)N1CCC(N2CCCC2)CC1`, the remaining binding was 1.7% (binding; competition with immobilised ligand; 1 µM).
`O=C(O)[C@H]1[C@H](Cn2nnc3ccccc3c2=O)CC[C@@H]1C(=O)c1ccc(OCCC2CCOCC2)cc1` has a remaining binding of 96% (cell-free assay; competition with immobilised ligand; 1 µM).
The remaining binding of `C[C@H]1CCN(c2nccc(-c3cnn4ncccc34)n2)C1` is reported as 96% (binding; 1 µM).
The remaining binding of `COc1cnc(Nc2cccc(S(N)(=O)=O)c2)nc1N1CCN(c2ccccc2)CC1` is reported as 99% (binding; competition with immobilised ligand; 1 µM).
For `O=C(NCCCN1CCOCC1)c1ccc(Nc2ncc(Cl)c(-c3ccc(Cl)s3)n2)cc1`, the remaining binding was 8% (binding; competition with immobilised ligand; 1 µM).
The remaining binding of `COc1ncc2cc3ccccc3nc2c1C#N` is reported as 89% (cell-free assay; competition with immobilised ligand; 5 µM).
`Cc1c(NC(=O)c2cc(C(N)=O)nc3cc(F)ccc23)c(C(F)(F)F)nn1Cc1ccc(C(C)(C)C)cc1` gave a remaining binding of 100% (cell-free assay; competition with immobilised ligand; 1 µM).
For `CN(C)c1nccc(-c2cnc3ncccn23)n1`, the remaining binding was 100% (binding; 1 µM).
With `CCN1CCN(Cc2ccc(C(=O)Nc3ccc(C)c(Oc4ccc5c(c4)CC(=O)N5)c3)cc2C(F)(F)F)CC1` the remaining binding was 76% (binding; competition with immobilised ligand; 1 µM).
The remaining binding of `CCOC(=O)c1cc2cc(-c3cc(C(=O)NCc4ccc(C(=O)O)cc4)nn3C)ccc2[nH]1` is reported as 98% (cell-free assay; competition with immobilised ligand; 0.1 µM).
`N[C@@H]1CCN(c2nccc(-c3cnn4ncccc34)n2)C1` gave a remaining binding of 83% (binding; 1 µM).
The remaining binding of `c1cncc(-c2cccc(Nc3nccc(NC4CCCCC4)n3)c2)c1` is reported as 19% (binding; competition with immobilised ligand; 10 µM).
For `CC(=O)N1CCC(c2ccc(C(=O)NC3=NCCN3)cc2C(F)(F)F)CC1`, the remaining binding was 94% (cell-free assay; competition with immobilised ligand; 1 µM).
For `O=C(c1ccc(Nc2ncc(Cl)c(-c3ccc(Cl)s3)n2)cc1)N1CCC(N2CCCC2)CC1`, the remaining binding was 1.2% (binding; competition with immobilised ligand; 1 µM).
With `CN(CCCC(F)(F)F)c1nccc(-c2cnn3ncccc23)n1` the remaining binding was 85% (binding; 1 µM).
For `C[C@@H]1CN(c2cc(-c3n[nH]c4ccc(OC5(C)CC5)cc34)ncn2)C[C@H](C)O1`, the remaining binding was 98% (cell-free assay; competition with immobilised ligand; 0.1 µM).
For `CC1CCCN1c1nccc(-c2cnn3ncccc23)n1` (stereo not drawn), the remaining binding was 100% (binding; 1 µM).
`O=C(NS(=O)(=O)c1ccc(NCC2CCOCC2)c([N+](=O)[O-])c1)c1ccc(N2CCN(Cc3ccc(C(F)(F)F)cc3-c3ccc(Cl)cc3)CC2)cc1Oc1cnc2[nH]ccc2c1` gave a remaining binding of 100% (cell-free assay; competition with immobilised ligand; 1 µM).
For `CN(c1nccc(-c2cnn3ncccc23)n1)C1CC1`, the remaining binding was 100% (binding; 1 µM).
`FC(F)(F)Oc1cccc(-c2cnc3ccc(-c4ccncc4)nn23)c1` has a remaining binding of 7.8% (binding; competition with immobilised ligand; 5 µM).
